# High-throughput results: PubChem, Sanford-Burnham Center for Chemical Genomics
# PPC-1+TRAIL kill = compounds killing PPC-1 cancer cells with TRAIL present (potentiator screen, no TRAIL-free arm); cell killing (% activity), % at 4 µM or 5 µM; PPC-1 cells + TRAIL, ATPLite viability luminescence; actives 0.41% (n = 220,000);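 active = cell killing above 50% in the first pass at 4 µM, then a duplicate retest at 5 µM averaging 50% or more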;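 also: plate controls were cells with TRAIL plus DMSO for no effect and medium-only wells lacking cells for full effect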
# FLuc act counter = firefly luciferase counter-screen for stimulation assays; P08659; ATPlite luciferase biochemical, luminescence, 10 min; 0 = ATP-free wells, 1 = DMSO control; activation factor at 10 µM; 200,000 tested, under 10 active; AID 1027;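 active = luciferase activation factor, scaled between plate controls, of at least 2 with compound at 10 µM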
# Target sequence (P08659 whole entry, looked up): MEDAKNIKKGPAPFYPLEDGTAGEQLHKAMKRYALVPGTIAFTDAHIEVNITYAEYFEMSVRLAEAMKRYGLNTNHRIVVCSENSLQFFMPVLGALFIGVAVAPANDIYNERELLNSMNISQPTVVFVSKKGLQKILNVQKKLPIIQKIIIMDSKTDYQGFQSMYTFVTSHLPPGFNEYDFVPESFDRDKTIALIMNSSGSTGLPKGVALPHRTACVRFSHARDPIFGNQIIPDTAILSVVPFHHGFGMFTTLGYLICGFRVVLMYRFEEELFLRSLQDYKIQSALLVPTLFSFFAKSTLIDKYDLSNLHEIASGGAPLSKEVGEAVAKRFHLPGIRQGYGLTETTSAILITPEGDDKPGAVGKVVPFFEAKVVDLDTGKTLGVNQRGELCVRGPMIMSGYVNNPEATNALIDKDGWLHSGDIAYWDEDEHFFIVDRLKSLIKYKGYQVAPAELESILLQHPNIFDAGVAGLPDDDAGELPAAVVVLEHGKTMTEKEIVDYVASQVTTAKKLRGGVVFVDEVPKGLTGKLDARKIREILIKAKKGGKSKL
#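 Assay system: Luciferase/luciferin detection reagent, cell-free biochemical luciferase assay / Read-out: luciferase activation / Benchmarks: No-ATP low control, compound-free enzyme-plus-ATP high control / Medium: PBS buffer for ATP / Detection: luminescence measurement of luciferase light output / Schedule: 10 min at ambient temperature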
# FLuc inhib CS = Photinus pyralis luciferase inhibition counter-screen | P08659 | ATPLite firefly luciferase biochemical luminescence, 10 min | inhibition, % at 10 µM | actives 1.5% (n = 200,000);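 active = inhibition above about 50% when tested at 10 µM, limit read from the data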
# C8 TRAIL sens = sensitizes caspase-8 expressing cells to TRAIL | AID 624354 | actives 1% (n = 360,000) | NB7+C8 cells + TRAIL, ATPlite viability luminescence | inhibition (viability loss, TRAIL sensitization), % at 10 µM;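 active = compounds causing at least 50% loss of cell viability in the single-dose screen, relative to plate controls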
# PPC-1 tox = PPC-1 cell cytotoxicity. AID 1447. cytotoxicity, % at 5 µM. PPC-1 viability, ATPlite luminescence, overnight. shares compounds with PPC-1+TRAIL kill. actives 50% (n = 1,200);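 active = reconfirmed compounds whose average cytotoxicity reaches 50% or more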;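 also: 0% = DMSO-treated cells and 100% = wells holding medium but no cells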
# Numbers without * were called inactive; / = no result given. The list is not random: actives were taken first. Their share in the collection is about 1.6%.
SMILES,PPC-1+TRAIL kill,FLuc act counter,FLuc inhib CS,C8 TRAIL sens,PPC-1 tox
CCOC(=O)c1csc(NC(=O)c2cc3ccccc3o2)n1,9.7,/,/,25.4,/
Cn1c(=N)n(CC(=O)c2ccccc2)c2ccccc21,53.0*,/,/,80.6*,56.9*
Cc1ccc(NC(=S)Nc2cccc3cnccc23)cc1C,2.6,1,0.0,30.1,-9.2
COc1ccc(-n2nc3c(c2NC(=O)COc2ccccc2OC)CS(=O)(=O)C3)cc1,/,/,/,-6.3,/
CCOC(=O)Cn1c(-c2ccccn2)nc2ccccc21,14.6,1,-3.9,5.7,/
CCOC(=O)/C(C#N)=C/c1cc(C)n(-c2ccc(C)cc2)c1C,14.3,0.6,41.6,27.8,/
CCN(CC(=O)Nc1c(F)cccc1F)C(=O)CCc1nc2sc3c(c2c(=O)[nH]1)CCCC3,/,/,/,5.0,/
Cc1cc(C(=O)COC(=O)c2ccc(Cl)c(S(N)(=O)=O)c2)c(C)n1CC1CCCO1 (configuration not stated),/,/,/,42.1,/
O=C(Nc1nc2ccc(S(=O)(=O)N3CCCC3)cc2s1)c1cccs1,4.0,1,-2.7,3.9,/
COc1ccc(-c2cn3cc(C)ccc3n2)cc1OC,74.5*,0.1,87.9*,71.8*,72.6*
N/C(=N\OC(=O)c1ccccc1)c1ccccn1,43.5,0,96.0*,49.0,51.6*
CCCCC(CC)CO (configuration not stated),/,/,/,4.3,/
O=C(CN1C(=O)CSc2ccc(S(=O)(=O)N3CCOCC3)cc21)NCCc1ccccc1,/,/,/,-14.7,/
CCc1ccn2cc(-c3cc(-c4ccccc4)no3)nc2c1,80.5*,/,/,90.4*,80.2*
CS(=O)(=O)c1ccc(NS(=O)(=O)c2ccc(Cl)c(C(=O)NCc3ccco3)c2)cc1,/,/,/,-7.0,/
Cc1ccc(-c2nc3cc(N)ccc3o2)cc1Br,/,/,/,23.7,/
O=C(NCc1ccc(F)cc1F)[C@@H]1CCCN1C(=O)[C@@H]1CCCN1C(=O)c1cccs1,/,/,/,-7.9,/
C=C(C)COc1ccc(-c2nc(N)ncc2-c2ccc(Cl)cc2)c(O)c1,/,/,/,2.4,/
Clc1ccc(-c2nnc(SCc3ccon3)o2)c(Cl)c1,44.0,0.2,77.9*,48.2*,39.0
O=C(Nc1ccc(F)c(Cl)c1)c1ccc2c(c1)OCO2,/,/,/,7.7,/
Cc1nc2ccccc2c2c1C(=O)N(c1cccc(C(=O)O)c1)C2=O,1.4,1,-3.0,-0.5,/
CC1CN(C(=O)c2ccccc2C(=O)c2ncc[nH]2)CC(C)O1 (configuration not stated),9.4,1,4.7,-7.4,/
CC(=O)c1c(C)[nH]c(C(=O)Nc2nc(C)cs2)c1C,66.2*,0.1,89.6*,72.9*,65.2*
CCNC(=S)NNC(=O)c1cc(-c2ccc(OCC)cc2)nc2ccccc12,93.0*,0,98.2*,85.7*,93.0*
COC(=O)c1ccc2nc(-c3cccc(N)c3)cn2c1,65.8*,0.1,90.3*,72.4*,66.9*
SMILES,PPC-1+TRAIL kill,FLuc act counter,FLuc inhib CS,C8 TRAIL sens,PPC-1 tox
Clc1ccccc1OCc1nc(-c2ccc(Br)o2)no1,12.7,1,1.3,-2.0,/
CCCn1nc(NC(=O)c2ccco2)c2cc3ccc(C)cc3nc21,-0.7,1,-1.3,-10.1,6.7
O=C(Nc1ccc2c(c1)Cc1ccccc1-2)c1cc2ccccc2o1,/,/,/,-3.2,/
COC(=O)c1sccc1NC(=O)c1ccc2c(c1)OCO2,3.6,1,-1.8,-3.4,6.1
Cc1ccc(-c2nnc(Nc3ccccc3)o2)cc1,83.5*,0.1,88.2*,80.6*,85.0*
O=C(/C=C\Nc1ccccc1Br)c1ccc2c(c1)OCO2,93.4*,0,97.1*,91.2*,93.8*
Cc1cc(/C=C2/NC(=O)N(c3ccccc3)C2=O)c(C)n1-c1cccnc1,4.4,0.6,44.8,11.7,/
C/C(=N/OCc1ccc(Br)cc1)c1ccccn1,5.6,0.5,45.3,24.4,/
COc1ccc(C(=O)O/N=C(\N)c2ccccc2)c(OC)c1,36.5,0.5,49.1,49.7,34.1
COc1cc(/C=C/c2cc(C(=O)O)c3ccccc3n2)ccc1OC(F)F,79.7*,/,/,82.6*,79.0*
Cc1c(C(=O)NC(=S)Nc2ccc(NC(=O)c3cccs3)cc2)oc2ccccc12,/,/,/,20.7,/
Cc1cc2c3c(ccc(C)c3n1)N=CN2c1ccccc1,13.3,1.1,-5.5,16.4,10.3
N#CCc1c(C#N)c(N)nc(N2CCN(Cc3ccc4c(c3)OCO4)CC2)c1C#N,-8.4,1,0.4,-11.6,-0.7
Nc1nc(CCl)nc(N(c2ccccc2)c2ccccc2)n1,89.8*,/,/,93.5*,90.5*
